pEC50, pIC50: −log10 of the molar value. Active and inactive are the calls of the source. No cut-off for these calls is given here. Where only a bound is given, the exact number is not on record here.

For data set [1], the target named is T1, Inosine-5'-monophosphate dehydrogenase (Cryptosporidium parvum, UniProt Q8T6T2).
T1 sequence (Q8T6T2 whole entry): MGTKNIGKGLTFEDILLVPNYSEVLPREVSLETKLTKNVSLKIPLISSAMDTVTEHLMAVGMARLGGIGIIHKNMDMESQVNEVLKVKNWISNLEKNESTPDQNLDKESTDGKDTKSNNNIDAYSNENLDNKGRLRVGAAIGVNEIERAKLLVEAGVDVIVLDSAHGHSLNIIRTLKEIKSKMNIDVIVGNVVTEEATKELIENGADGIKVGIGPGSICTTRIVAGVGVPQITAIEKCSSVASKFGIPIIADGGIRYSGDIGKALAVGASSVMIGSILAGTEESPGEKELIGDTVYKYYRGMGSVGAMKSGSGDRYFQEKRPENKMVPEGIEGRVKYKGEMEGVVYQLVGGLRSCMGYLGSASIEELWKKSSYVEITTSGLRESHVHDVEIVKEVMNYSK
Kind of data set: Inhibition of recombinant Cryptosporidium parvum IMPDH assessed as production of NADH by fluorescence assay.

For data set [2], the target named is T1, Inosine-5'-monophosphate dehydrogenase. Kind of data set: Inhibition of recombinant Cryptosporidium parvum IMPDH assessed as production of NADH by fluorescence assay in presence of 0.05% BSA. A digest of the protocol:
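Enzyme inhibition was measured with 0.05% fatty acid free BSA added, to assess non-specific binding.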

Data set [3] has as its system Toxoplasma gondii. Kind of data set: Antiparasitic activity against Cryptosporidium parvum IMPDH expressing Toxoplasma gondii assessed as growth inhibition. Type of data set: functional, organism-based.
Data set [4] concerns Toxoplasma gondii. Nature of the data set: Selectivity ratio for EC50 for wild type Toxoplasma gondii to EC50 for Cryptosporidium parvum IMPDH expressing Toxoplasma gondii. Type of data set: functional.
Data set [5] has as its system Toxoplasma gondii. Kind of data set: Antiparasitic activity against wild type Toxoplasma gondii assessed as growth inhibition. It is filed as functional, organism-based.
For data set [6], the system named is Cryptosporidium parvum. Kind of data set: Antiparasitic activity against Cryptosporidium parvum infected in IL12 knockout mouse model at 250 mg/kg, po for 7 days. It is filed as functional, organism-based. Details: dose 250 mg/kg. Summed up:
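IL12 knockout mice were inoculated with 1,000 oocysts and, from 4 h post-infection, dosed by gavage once daily for 7 days at 250 mg/kg in 10% DMSO/corn oil. Controls were vehicle and paromomycin 2000 mg/kg. Oocysts from feces (days 0, 4, 7) were purified on sucrose gradients, stained 20 min with FITC-labelled OW50 antibody, and counted by flow cytometry, with ANOVA.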

In data set [7] the test system is Liver. Nature of the data set: Half life in mouse liver microsomes. Type of data set: ADME, Microsome.
Data set [8] addresses T2, Inosine-5'-monophosphate dehydrogenase (Cryptosporidium parvum) (UniProt Q8T6T2).
T2 sequence (whole entry): T1 sequence (Q8T6T2 whole entry)
Kind of data set: Pure noncompetitive inhibition of recombinant Cryptosporidium parvum IMPDH with respect to NAD+.

The target in data set [9] is T2, Inosine-5'-monophosphate dehydrogenase (Cryptosporidium parvum). Kind of data set: Mixed type inhibition of recombinant Cryptosporidium parvum IMPDH with respect to NAD+.

For orientation: pIC50 means −log10 of the IC50, conventionally taken in molar units. In the case of `Cn1nc(CC(=O)Nc2ccc3[nH]c4ccccc4c3c2)c2ccccc2c1=O`, the pIC50 in [1] is less than 5.30. On to `Cc1cc(NC(=O)Cc2nn(C)c(=O)c3ccccc23)ccc1Cl`, for which the pIC50 in [1] is 7.10; in data set [2], 7.02.

Consider `O=C(Cc1n[nH]c(=O)c2ccccc12)Nc1ccc(Br)c(C(F)(F)F)c1`, for which the pIC50 is 7.49 in data set [1] and 6.89 in data set [2]. The matching figures for `Cn1nc(CC(=O)Nc2ccc(Br)c(Cl)c2)c2ccccc2c1=O`: 7.52 and 7.12. The matching figures for `Cn1nc(CC(=O)Nc2ccc(Cl)cc2)c2ccccc2c1=O`: 6.64 and 6.55. With `Cn1nc(CC(=O)Nc2ccc3c(c2)oc2ccccc23)c2ccccc2c1=O`, in data set [1], the negative logarithm of the IC50 (pIC50) is less than 5.30. The same measure, in the same setting: to `Cn1nc(CC(=O)Nc2ccc(C(F)(F)F)cc2)c2ccccc2c1=O` belongs less than 5.30; to `Cn1nc(CC(=O)Nc2ccc3ocnc3c2)c2ccccc2c1=O`, less than 5.30.

Take `COc1ccccc1NC(=O)Cc1nn(C)c(=O)c2ccccc12`: the pIC50 in [1] is less than 5.30.

For `Cn1nc(CC(=O)Nc2ccc(C#N)cc2)c2ccccc2c1=O`, the pIC50 in [1] was 6.02; in [2], 6.03. Take `Cn1nc(CC(=O)Nc2ccc(S(C)(=O)=O)cc2)c2ccccc2c1=O`: in data set [1], the pIC50 was less than 5.30. The same measure, in the same setting: to `COc1ccc(CNC(=O)Cc2nn(C)c(=O)c3ccccc23)cc1` belongs less than 5.30. Consider `Cn1nc(CC(=O)Nc2ccc(Cl)c(Cl)c2)c2ccccc2c1=O`, for which the values for the pIC50 in data set [1] and in data set [2] were 7.26 and 7.02, respectively. Regarding `Cn1nc(CC(=O)Nc2ccc(Cl)cc2C(F)(F)F)c2ccccc2c1=O`, in data set [1], the pIC50 was less than 5.30. The pEC50 is −log10 of the EC50, conventionally taken in molar units. Turning to `Cn1nc(CC(=O)Nc2ccc3oc4ccccc4c3c2)c2ccccc2c1=O`, the pEC50 in [3] is 6.40; in data set [5], 5.52. Besides, in [4], the “Ratio EC50” value is 7. In addition, in data set [2], the negative logarithm of the IC50 (pIC50) is 7.52. As to `Cn1nc(CC(=O)NN)c2ccccc2c1=O`, the pIC50 in data set [1] is less than 5.30.

In the case of `Cn1nc(CC(=O)Nc2ccc(Br)cc2Br)c2ccccc2c1=O`, the pIC50 in [1] is less than 5.30. On the same count and under the same terms, with `COc1cccc(NC(=O)Cc2nn(C)c(=O)c3ccccc23)c1` the figure was less than 5.30. On the same count and under the same terms, to `Cn1nc(CC(=O)Nc2cc(F)c(F)c(F)c2)c2ccccc2c1=O` belongs less than 5.30.

Take `Cn1nc(CC(=O)Nc2ccc(F)c(C(F)(F)F)c2)c2ccccc2c1=O`: the pIC50 in data set [1] and in data set [2] was 6.82 each time. Regarding `Cn1nc(CC(=O)Nc2ccc(Br)cc2F)c2ccccc2c1=O`, the pIC50 in data set [1] was 5.96; in data set [2], 5.77. For `Cn1nc(CC(=O)Nc2ccc(C#N)c(C(F)(F)F)c2)c2ccccc2c1=O` the same measures were 7.27 and 7.28. With `Cn1nc(CC(=O)Nc2ccc(Br)c(C(F)(F)F)c2)c2ccccc2c1=O`, the negative-log EC50 (pEC50) in data set [3] is 6.52; in data set [5] it was 5.40. For the same compound, in [4], the “Ratio EC50” value stood at 14. In addition, the pIC50 in data set [1] was 7.62; in data set [2], 7.32. In the case of `COc1ccc(NC(=O)Cc2nn(C)c(=O)c3ccccc23)cc1C(F)(F)F`, the pIC50 in data set [1] was less than 5.30. Turning to `CCn1c2ccccc2c2cc(NC(=O)Cc3nn(C)c(=O)c4ccccc34)ccc21`, in data set [1], the pIC50 is less than 5.30. Consider `Cn1nc(CC(=O)Nc2ccc(Cl)c(C(F)(F)F)c2)c2ccccc2c1=O`, for which the outcome in data set [6] was inactive. In data set [7], this compound displayed a t1/2 of 1.32 h. Further, the Kii in data set [8] was 3.4 nM. For the same compound, in data set [8], the Kis came to 3.4 nM. In addition, the figures for the pEC50 in data set [3] and in data set [5] were 6.40 and 4.64, respectively. In [4], the “Ratio EC50” value is 60. Also, the pIC50 in data set [1] is 7.89; in data set [2], 7.60. Regarding `Cn1nc(CC(=O)Nc2ccc3oc4c(c3c2)CCCC4)c2ccccc2c1=O`, the pEC50 was 6.30 in [3] and 6.00 in [5]. For the same compound, the “Ratio EC50” value in data set [4] was 2. The results for the pIC50 in data set [1] and in data set [2] were 7.70 and 6.82, respectively. Regarding `Cn1nc(CC(=O)Nc2ccc(Cl)cc2Cl)c2ccccc2c1=O`, in [1], the pIC50 was less than 5.30.

`Cn1nc(CC(=O)Nc2ccc(F)cc2)c2ccccc2c1=O`: the pIC50 in data set [1] is less than 5.30. In the case of `Cn1nc(CC(=O)Nc2ccc3occc3c2)c2ccccc2c1=O`, the pIC50 in [1] was 7.03; in [2] it was 7.07.

With `CC(C)c1ccc(NC(=O)Cc2nn(C)c(=O)c3ccccc23)cc1`, the pIC50 in data set [1] was less than 5.30. For `Cn1nc(CC(=O)Nc2ccc(C#N)c(C#N)c2)c2ccccc2c1=O`, the pIC50 in [1] and in data set [2] was less than 5.60 in each case. As for `Cc1cc2cc(NC(=O)Cc3nn(C)c(=O)c4ccccc34)ccc2o1`, the values for the pIC50 in [1] and in data set [2] were 7.19 and 7.14, respectively. With `Cn1nc(CC(=O)Nc2cccc(C(F)(F)F)c2)c2ccccc2c1=O`, the pIC50 in [1] is less than 5.30.

For the compound `Cn1nc(CC(=O)Nc2cc(Cl)cc(Cl)c2)c2ccccc2c1=O`, the pIC50 in [1] is less than 5.30. For the compound `Cc1ccc(NC(=O)Cc2nn(C)c(=O)c3ccccc23)cc1`, the negative-log IC50 (pIC50) in data set [1] was less than 5.30. As to `Cn1nc(CC(=O)Nc2ccc(Br)cc2)c2ccccc2c1=O`, the negative-log IC50 (pIC50) in [1] and in data set [2] was 6.89 in each case. Regarding `CCOc1ccc(NC(=O)Cc2nn(C)c(=O)c3ccccc23)cc1`, in data set [1], the pIC50 is less than 5.30.

Regarding `Cn1nc(CC(=O)Nc2ccc(Br)cc2C(F)(F)F)c2ccccc2c1=O`, in [1], the pIC50 is less than 5.30. Take `COc1cc(NC(=O)Cc2nn(C)c(=O)c3ccccc23)ccc1Cl`: the pIC50 in [1] is 7.48; in data set [2], 7.40. For `Cc1cc(NC(=O)Cc2nn(C)c(=O)c3ccccc23)ccc1C#N` the same measures were 6.40 and 6.34. As to `Cn1nc(CC(=O)NC(C)(C)C)c2ccccc2c1=O`, the pIC50 in [1] was less than 5.30. As for `COc1ccc(NC(=O)Cc2nn(C)c(=O)c3ccccc23)cc1`, the values for the negative-log IC50 (pIC50) in data set [1] and in data set [2] were 6.00 and 6.03, respectively. Moreover, the Kii in data set [9] came out at 7 µM. Also, in data set [9], the Kis was determined as 1.8 µM. Consider `Cn1nc(CC(=O)Nc2ccc(N)c(C(F)(F)F)c2)c2ccccc2c1=O`, for which, in [1], the pIC50 is less than 5.30. As for `O=C(Cc1n[nH]c(=O)c2ccccc12)Nc1ccc(Cl)c(C(F)(F)F)c1`, the pIC50 was 7.40 in data set [1] and 7.21 in data set [2]. Consider `Cn1nc(CC(=O)Nc2ccc(Cl)c(F)c2)c2ccccc2c1=O`, for which the pIC50 in data set [1] is 6.70; in data set [2], 6.62. For the compound `Cc1cc(NC(=O)Cc2nn(C)c(=O)c3ccccc23)ccc1Br`, the pIC50 is 7.15 in data set [1] and 6.85 in data set [2]. Take `Cn1nc(CC(=O)Nc2cccc(Cl)c2)c2ccccc2c1=O`: in data set [1], the pIC50 was less than 5.30. Still for that read-out and setting: to `Cn1nc(CC(=O)Nc2cc(Cl)c(Cl)c(Cl)c2)c2ccccc2c1=O` belongs less than 5.30; to `Cn1nc(CC(=O)Nc2ccc(OC(F)(F)F)cc2)c2ccccc2c1=O`, less than 5.30. As for `Cn1nc(CC(=O)Nc2ccc3ccccc3c2)c2ccccc2c1=O`, the negative logarithm of the IC50 (pIC50) was 7.20 in [1] and 6.85 in [2].

Consider `Cn1nc(CC(=O)Nc2ccc(C#N)c(Cl)c2)c2ccccc2c1=O`, for which the pIC50 in [1] was 6.54; in data set [2], 6.33.

For the origin of these results see ChEMBL document CHEMBL2311526, “Phthalazinone inhibitors of inosine-5'-monophosphate dehydrogenase from Cryptosporidium parvum” (Bioorg Med Chem Lett, 2013).
